Compound activity as filed in PubChem.
This is a sample that favours compounds with a hit; in the whole collection about 1.3% have one here.
aDG glyco up: alpha-DG glycosylation activation | 360,000 tested, 0.22% active | Pro5-aDG cells, alpha-DG glycosylation AlphaScreen (IIH6); 0% Pro5, 100% B10-LARGE cell signal | activation, % at 10 µM;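 active = activation of at least 8% versus controls, or a plate z-score of at least 8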;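 also: Pro5 are CHO cells carrying HIG-tagged alpha-DG that lacks glycosylation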
NRP1-CendR mod: alters CendR peptide binding to human NRP-1; O14786; FAM-RPARPAR peptide binding to NRP-1, fluorescence polarization; inhibition, % at 25 µM; 360,000 tested, 0.85% active;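 active = inhibition or corrected inhibition above about 18%, plus a signal ratio from 0.5 to 1.5, limit read from the data, passing the limit was not always enough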
Target sequence (O14786 whole entry, looked up): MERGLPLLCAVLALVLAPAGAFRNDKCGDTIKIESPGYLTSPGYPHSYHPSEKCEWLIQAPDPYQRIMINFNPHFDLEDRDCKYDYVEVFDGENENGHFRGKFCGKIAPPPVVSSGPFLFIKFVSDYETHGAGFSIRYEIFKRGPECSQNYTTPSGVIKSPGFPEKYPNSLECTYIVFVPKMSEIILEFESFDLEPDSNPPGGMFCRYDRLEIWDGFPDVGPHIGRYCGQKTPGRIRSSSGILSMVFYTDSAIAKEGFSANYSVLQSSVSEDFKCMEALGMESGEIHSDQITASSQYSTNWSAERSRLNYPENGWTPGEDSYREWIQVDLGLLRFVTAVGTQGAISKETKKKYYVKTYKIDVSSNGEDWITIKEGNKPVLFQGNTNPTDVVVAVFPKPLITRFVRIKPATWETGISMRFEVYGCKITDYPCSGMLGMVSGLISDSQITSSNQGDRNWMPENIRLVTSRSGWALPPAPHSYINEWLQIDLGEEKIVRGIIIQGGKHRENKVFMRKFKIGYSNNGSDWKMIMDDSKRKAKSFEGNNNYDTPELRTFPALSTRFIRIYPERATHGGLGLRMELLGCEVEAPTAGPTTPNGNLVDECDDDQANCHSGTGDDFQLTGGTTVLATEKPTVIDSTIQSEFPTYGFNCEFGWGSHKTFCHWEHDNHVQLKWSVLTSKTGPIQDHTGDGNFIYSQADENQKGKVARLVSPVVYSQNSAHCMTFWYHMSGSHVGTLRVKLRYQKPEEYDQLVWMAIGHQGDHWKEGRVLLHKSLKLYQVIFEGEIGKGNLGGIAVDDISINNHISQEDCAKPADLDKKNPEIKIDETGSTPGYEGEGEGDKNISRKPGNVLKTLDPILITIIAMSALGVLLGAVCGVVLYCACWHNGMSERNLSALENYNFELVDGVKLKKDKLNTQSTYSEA
Tn7 DDE FP: inhibitors of Tn7 peptide binding to human fibrin DD(E); FP displacement of FITC-Tn7 peptide from fibrin DD(E); 0% = median of compound wells per plate; inhibition, % at 8.3 µM; 370,000 tested, 0.13% active; AID 720508;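 active = inhibition above the mean of compounds falling within the control limits plus 3 SD of them, cut at about 14% in these data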
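System: human fibrin DD(E); quantity: Fibrin-DD(E) at 2 µM final; also added: fluorescent Tn7 probe at 0.1 µM; compound dosing: single nominal test concentration of 8.3 µM per compound; schedule: 10 min preincubation, 3 h with tracer, room temperature; detection: fluorescence polarization of the labelled Tn7 tracer; repeats: one replicate per compound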
Tn6 DDE FP: inhibitors of Tn6 peptide binding to human fibrin DD(E) | P02675 | Fibrin DD(E) TRITC-Tn6 fluorescence polarization displacement | inhibition, % at 8.3 µM | 370,000 tested, 0.21% active;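 active = inhibition above a per-campaign cutoff: mean of compounds within control limits plus 3 SD, cut at about 15% in these data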
Tn7 DDE conf: confirmation of inhibitors of Tn7 binding to human fibrin DD(E) | shares compounds with Tn7 DDE FP | FP displacement of TRITC-Tn7 peptide from DD(E); 0% set at plate's compound-well median | inhibition, % at 8.3 µM | 460 tested, 5% active | AID 720628;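 active = inhibition above the campaign cutoff, the mean of compounds within control limits plus 3 SD, cut at about 14% in these data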;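 also: displacers lower polarization since freed probe rises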
Tn7 DDE ctr: counter-screen hit for Tn7 peptide-fibrin DD(E) binding disruption | shares compounds with Tn7 DDE FP | TRITC-Tn7 probe displacement, fluorescence polarization | inhibition, % at 8.3 µM | 460 tested, 3% active | AID 720633;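 active = inhibition above the cutoff, the mean of compounds lying between the control bounds plus 3 SD of those compounds, cut at about 17% in these data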
A number is an active result; - = inactive; . = no result shown.

SMILES	aDG glyco up	NRP1-CendR mod	Tn7 DDE FP	Tn6 DDE FP	Tn7 DDE conf	Tn7 DDE ctr
CC(C)=C(NC(=O)c1ccccc1)C(=O)N1CCOCC1	-	-	-	-	.	.
O=C(C1CCN(S(=O)(=O)c2cccc([N+](=O)[O-])c2)CC1)N1CCOCC1	-	-	14	-	-	-
CCOC(=O)c1c(-c2ccccc2)oc2ccc(O)c(CN3CCCC3)c12	-	-	15	-	-	-
CC(=O)Nc1cc(-c2ccccc2N(C)C)cn2c(-c3cccc(C(F)(F)F)c3)cnc12	-	-	21	-	-	-
CCOC(=O)C1C(=O)NC(C(=O)OCC)(C(=O)OCC)C1CC (configuration not stated)	-	-	-	-	.	.
Nc1[nH]c(C(=O)c2ccccc2)c(-c2ccc(O)cc2)c1C(=O)NCCc1c[nH]c2ccccc12	.	.	-	-	.	.
CC1CCCCN1C(=O)CN1C(=O)c2ccccc2S1(=O)=O (configuration not stated)	-	-	-	-	.	.
CCc1ccc(C(=O)N2CCN(c3ccc(F)cc3)CC2)s1	-	-	16	-	-	-
COc1ccccc1-c1sc2ccccc2c1C#Cc1ccc(N(C)C)cc1	-	-	13.9	-	-	-
COC(=O)C1=C(C)N(Cc2cccc(C(F)(F)F)c2)C(=NCc2ccc(OC)cc2)NC1c1ccc(F)cc1 (configuration not stated)	.	.	-	-	.	.
COCCCNC(=S)NNC(=O)c1ccccn1	-	-	16	-	-	-
O=C(CN(Cc1cccs1)C(=O)CNS(=O)(=O)c1ccc(Cl)cc1)NCc1ccco1	-	-	15	-	-	-
Cc1cc(NC(=O)COC(=O)c2ccc(OC(F)(F)F)cc2)no1	-	-	16	-	-	-
COC(=O)c1cc2c(c3c4cc(F)ccc4n(S(=O)(=O)c4cccc(C)c4)c13)C(=O)N(c1ccc(OC)cc1)C2	.	.	-	-	.	.
COc1ccc(Cc2[nH]n3c(=O)cc(C)nc3c2-c2ccccc2)cc1	-	-	-	-	.	.
O=C(NNC(=O)c1ccccc1-n1cccc1)c1cncc(Br)c1	-	-	16	-	-	-
CCOC(=O)[C@H]1[C@H]2COc3ccccc3[C@@H]2N2C(=O)CN(Cc3ccc(C)cc3)C(=O)[C@@]12C	-	-	20	-	-	-
CCOC(=O)N1CCN(Cc2nc(-c3ccc(C)cc3)no2)CC1	-	-	16	-	16	-
Cc1ccc(S(=O)(=O)N2CCN(c3nc(-c4cccs4)nc4ccccc34)CC2)cc1	-	-	-	-	.	.
O=C(C1CCCN(S(=O)(=O)c2ccc(Br)s2)C1)N1CCN(c2ccccc2)CC1 (configuration not stated)	-	-	-	-	.	.
O=C(OCc1ccccc1)[C@H](Cc1ccccc1)NC(=O)[C@@H]1CC=C[C@@H]2CCN(Cc3ccccc3)C(=O)[C@@H]21	.	.	-	-	.	.
CN1OC[C@@H]2CN[C@H](c3ccc(N4CCCCC4)cc3)C[C@@H]21	.	.	-	-	.	.
CCOC(=O)C1=Nc2cccc3c(O)ccc1c23	.	.	46	-	21	-
COc1ccc(Cn2nnnc2C(c2ccc3ncccc3c2)N2CCN(C3CCCCC3)CC2)cc1 (configuration not stated)	-	-	14	-	-	-
Nc1nc2c(ncn2[C@@H]2O[C@H](C(=O)NCC3CCCCC3)[C@@H](O)[C@H]2O)c(=O)[nH]1	.	.	-	-	.	.
SMILES	aDG glyco up	NRP1-CendR mod	Tn7 DDE FP	Tn6 DDE FP	Tn7 DDE conf	Tn7 DDE ctr
c1ccc(CC(Nc2cccnc2)c2ccccc2)cc1 (configuration not stated)	.	.	-	-	.	.
COc1ccc(NC(=O)CN2C(=O)C(C)Oc3ccccc32)cc1OC (configuration not stated)	-	-	14.2	-	-	-
O=C1C(=C(c2ccccc2)N2CCOCC2)Cc2ccccc21	-	-	-	-	.	.
CCCCCOc1ccc(C(=O)OCC(=O)Nc2cc(C)on2)cc1	-	-	-	-	.	.
CSc1nc2ccccc2c(=O)n1C1CCCCC1	-	-	-	-	.	.
CCOC(=O)C1CCN(CC(=O)N2CCc3ccccc32)CC1	-	-	14	-	-	-
COc1cc2ncnc(NCc3ccc(C)cc3)c2cc1OC	-	-	14	-	-	-
CCOc1ccc(NC(=O)CCN2CCCCC2)cc1	-	-	16	-	-	-
CCN1CCC(NCCc2ccc(F)cc2)CC1	-	-	-	-	.	.
O=C1[C@H](c2ccccc2)[C@@H](c2ccncc2)N1c1ccncc1	.	.	-	-	.	.
Cc1cn([C@H]2C[C@H](O)[C@@H](CCC(=O)NCc3ccccc3)O2)c(=O)[nH]c1=O	-	-	-	-	.	.
CC(c1ccccc1)N1CC[C@H]2C=CC[C@@H](C(=O)Nc3cccc(Cl)c3)[C@H]2C1=O (some centres not stated)	.	.	-	-	.	.
CCOC(=O)c1sc2nc3n(c(=O)c2c1C)CCC3	-	-	15.0	-	-	-
CCN(CC)c1ccc(C(=C2C=CC(=[N+](CC)CC)C=C2)c2ccc(S(=O)(=O)O)cc2S(=O)(=O)[O-])cc1	-	-	-	-	.	.
C[C@H]1[C@@H](NC(=O)c2cccc(N(C)C)c2)CC[C@@]23CCCN2C(=O)CCC[C@@H]13	.	.	-	-	.	.
COC(=O)C1=C(C)N(Cc2cccc(C(F)(F)F)c2)C(=NCC2CC2)NC1c1cccc(Cl)c1 (configuration not stated)	.	.	-	-	.	.
O=C(CN1CCN(c2ccccn2)CC1)N(c1ccccc1)c1ccc2ccccc2c1	-	-	15	-	-	-
COc1cc(OC)cc(C(C)c2ccc(-c3ccccc3)cc2)c1 (configuration not stated)	.	.	-	-	.	.
Cc1ccc(-c2c(C#N)c(N)n(-c3ccc(Cl)cc3)c(=O)c2C#N)cc1	-	-	14	-	-	-
CN1CCC(NC(=O)CCc2ccccc2)CC1	-	-	13.9	-	-	-
O=C(CCl)NC(Cc1ccccc1)c1ccccc1 (configuration not stated)	-	-	15	-	-	-
CCN(C)C1CN(Cc2cn(CCCC(=O)OC)nn2)S(=O)(=O)C1 (configuration not stated)	-	-	-	-	.	.
O=C1C=CC(O)(c2cc(=O)c3c(O)cc(O)cc3o2)C=C1	-	-	14	-	-	-
Cc1cccc(NC(=O)c2cc(Cl)ccc2[N+](=O)[O-])c1	-	-	14	-	-	-
O=C(O)CSc1nc2ccccc2s1	-	-	-	-	.	.
